High-throughput results deposited in PubChem by Columbia University Molecular Screening Center.
Insulin prom act – activators of insulin promoter-driven GFP, primary screen, imaging, TRM-6 cells, eGFP reporter, cell count; plate-scaled: unstimulated 0, stimulated control 100; activation, % at 2 µM; 130,000 compounds, 0.81% hits; AID 1296, 2008;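 active = activation at 2 µM above a set limit, confirmed on inspection of the cell images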;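 also: share of cells whose green reporter signal exceeds an intensity cutoff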
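Material: Human fetal islet-derived TRM-6 cells with tamoxifen-inducible insulin promoter–eGFP reporter | Medium: Low-glucose (5.5 mM) medium with tamoxifen | Probe or stimulus: Tamoxifen inducer, 0.75 µM, in seeding medium | Schedule: Tamoxifen pre-incubation 15 h overnight, then compound exposure 48 h at 37 °C | Detection: High-content imaging of fixed cells with Hoechst nuclear stain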
Starred values were filed as active, the others as inactive. This is one part of a sample in which hits are shown more often than they occur.

SMILES	Insulin prom act
Cc1ccc2c(c1)c1c(n2CC(O)Cn2nc(C)c(Br)c2C)CCCC1 (centres undefined)	83*
COc1cc(C2NC(=O)C(C#N)=C(S)N2c2ccccc2)ccc1OC(C)C (centres undefined)	192
CCCCN(C(=O)NC(=O)Nc1c(C)cc(C)cc1C)S(C)(=O)=O	164*
CCOc1ccc(NC(=O)C(C)Oc2ccccc2C(=O)Nc2cccc(Cl)c2Cl)cc1 (centres undefined)	-3
COc1ccc(S(=O)(=O)N(C)CC(=O)Nc2ccc(C(F)(F)F)cc2)cc1Cl	0
CC(C)OP(=O)(c1ccc(N(C)C)cc1)C(O)c1ccncc1 (centres undefined)	-8
CCOC(=O)c1c(NC(=O)CSC(=S)N2CCOCC2)sc(C)c1C	-4
COc1cc2c(cc1OC)C(=S)NC(C)(C)C2	-7
CCOCCCNC(=O)CNC(=S)N(Cc1ccc(C)cc1)Cc1ccco1	0
Cc1cccc(C)c1N1CC(=O)N(c2c(C)cccc2C)CC1=O	8
COC(=O)Nc1nn(-c2ccc(OC)cc2)c(=O)c(C#N)c1C	287*
CC(=O)Nc1cc(Cl)ccc1OS(=O)(=O)c1ccc(C)cc1	-6
Cn1c(=S)n(/N=C/c2ccc3c(c2)OCO3)c2ccccc21	-8
CC(=O)N1N=C(c2ccncc2)OC12CCCC2	543*
Cc1ccc(-c2ccc(C(=O)O)c(C)n2)cc1	386*
COc1cccc(NC(=O)C(=O)N/N=C/c2cc(C)n(-c3ccc(Cl)c(Cl)c3)c2C)c1	-3
CCOC(=O)c1c(C)n(-c2ccc(C)cc2)c2ccc(OCC(O)CN3CCN(C)CC3)cc12 (centres undefined)	107
COc1ccc(NC2CC(=O)N(c3cccc(C)c3)C2=O)cc1 (centres undefined)	600*
O=C(CCCOc1ccc(Cl)cc1)Nc1cccc(C(=O)O)c1	6
COc1cc2cc(CN(Cc3cccs3)C(=S)Nc3cccc(C)c3)c(=O)[nH]c2cc1OC	354*
CC(C)CNC(=O)CO/N=C/c1ccccc1Cl	108
Cc1cc(NC(=O)c2ccccc2NS(=O)(=O)c2c(C)c(C)cc(C)c2C)no1	4
CC(=O)/C(C#N)=C1\NC(=O)C(Cc2ccc(C)c(C)c2)S1 (centres undefined)	-7
CC1=CCC2COC(c3ccc[n+](Cc4ccccc4)c3)C1C2 (centres undefined)	-7
O=C(Nc1ccccc1Oc1ccccc1)c1ccccc1F	-2
SMILES	Insulin prom act
CC(=O)c1ccc(NC(=O)NCc2ccc(F)cc2)cc1	326*
Cc1nn(CC(=O)c2cccc(Cl)c2)c(C)c1[N+](=O)[O-]	-5
CC(C)OCCCNS(=O)(=O)c1ccc2ccccc2c1	-7
O=C(CSc1nnnn1C1CCCCC1)NCc1cccc(C(=O)O)c1	-3
Cc1nn(Cc2ccccc2)c(C)c1NC(=O)CCCn1nc([N+](=O)[O-])c(Cl)c1C	0
COCCN(C(=O)C1CC1)c1nnc(-c2cccc(C)c2)s1	182*
C=CCn1c(SCc2nc3sc4c(c3c(=O)[nH]2)CCCC4)nc2ccccc2c1=O	5
Cc1ccc2c(c1)C(=O)C(=O)N2CC(=O)Nc1ccc(N2CCOCC2)cc1	0
O=C(NCc1ccc(Cl)cc1)c1ccc(Br)o1	-5
CCOC(=O)C1CCN(C(=O)/C=C/c2cccs2)CC1	-6
COC(=O)[C@H](C)NC(=O)NC1CCN(Cc2ccccc2)CC1	187
COc1cc([N+](=O)[O-])cc2sc(NC(=O)C3CC3)nc12	0
COc1ccc(N2CCN(C(=O)C34CCC(C)(C(=O)C3)C4(C)C)CC2)cc1 (centres undefined)	-6
COc1cc(S(=O)(=O)N2CCOCC2)cc(C(=O)c2nccn2C)c1OC	9
CN(C)/C=C(/C#N)C(=O)c1cccc(Oc2ccc(C(C)(C)C)cc2)c1	4
O=C(CCn1nnc2ccccc21)N/N=C\Cc1ccccc1	7
CCCCc1ccc(NC(=S)NCc2cccnc2)cc1	3
O=C(Nc1ccncc1)C1(c2ccccc2)CCCC1	0
COc1cc(/C=N/c2oc(-c3ccccc3)cc2C#N)ccc1O	8
COc1ccc(CNC(=O)C(c2cccs2)N(Cc2ccco2)C(=O)Cc2cccs2)cc1 (centres undefined)	284
Cc1cc(=O)[nH]c(N/N=C/C2=C(N3CCOCC3)C(=C\c3ccc(Cl)cc3)/CC2)n1	-3
COc1ccc(N2CCN(C(CNC(=O)OCc3ccccc3)c3ccco3)CC2)cc1 (centres undefined)	-5
CCCCc1ccc(C2C(C#N)=C(N)SC(N)=C2C#N)s1	275*
O=C(CSc1nncs1)NC(=O)NC1CCCC1	0
CC(=O)Nc1ccc(C(=O)OCC(=O)NC2CCCCCCC2)cc1	0
SMILES	Insulin prom act
CCN(c1ccccc1)S(=O)(=O)c1ccc(C(=O)NCCCn2ccnc2)cc1	9
CN1C(=O)CC(C(=O)O)SC1=Nc1ccc(F)cc1 (centres undefined)	425*
Nc1ccc(OCc2ccco2)cc1	7
CCCCN1C(=O)C(CC(=O)NCC)SC1=Nc1ccccc1 (centres undefined)	450*
Cc1ccc(-c2nc(C(=O)O)cs2)cc1	146
CCN(CC)c1ccc(C(=O)OCC(=O)Nc2cccc(S(=O)(=O)NC3=NCCCCC3)c2)cc1	0
Clc1ccccc1-c1nnc2sc(-c3cccs3)nn12	0
O=C(/C=C/c1ccco1)NC(=S)Nc1cc(C(F)(F)F)ccc1N1CCOCC1	211*
Cc1c(NC(=O)c2cc3nc(-c4ccc(Cl)cc4)cc(C(F)(F)F)n3n2)c(=O)n(-c2ccccc2)n1C	3
CNC(=O)/C(C#N)=C\c1ccc(CNS(=O)(=O)c2ccccc2)o1	3
Cc1ccc(C(=O)N/C(=C\c2ccc(-c3cccc([N+](=O)[O-])c3)o2)C(=O)NC(C)(C)C)cc1	-7
CCOC(=O)c1c(NC(=O)CN2CCN(C(=O)c3ccco3)CC2)sc2c1CCCC2	319
CC(C)C(=O)Nc1cccc(S(=O)(=O)c2cccc(NC(=O)C(C)C)c2)c1	488*
C[C@@H]1NC(=O)[C@H](CCCN=C(N)N)NC(=O)c2cc([N+](=O)[O-])cc(I)c2OCC[C@@H](C(=O)NC(CC(=O)O)C(N)=O)NC1=O (some centres undefined)	-9
CC(C)C[C@@H]1NC(=O)[C@H](Cc2ccc(O)cc2)NC(=O)c2cc([N+](=O)[O-])cc(I)c2NCCC[C@@H](C(N)=O)NC1=O	5
Cc1ccc(S(=O)(=O)N(CC(=O)NN=C2CCN(C)CC2)c2ccc(C(C)C)cc2)cc1	0
COCc1cc(C)nc(OCC(=O)N/N=C/c2ccc(C)o2)c1C#N	6
COC(=O)C1CCCN1C(=O)COc1ccc(Br)cc1Cl (centres undefined)	438*
COc1ccc(CCNC(=O)CC2SC(=NCCC(C)C)NC2=O)cc1OC (centres undefined)	6
COCCNC(=O)C(c1cccnc1)N(Cc1ccc(C)cc1)C(=O)Cn1nnc2ccccc21 (centres undefined)	4
CC(=O)c1cn(CC(=O)Nc2ccc(C)cc2)c2ccccc12	7
Cc1snc(S(=O)(=O)/C(C#N)=N/Nc2ccc(C(F)(F)F)cc2)c1C#N	-71
COc1ccc(/C=C/c2ccncc2)cc1	-8
O=C(O)c1ccc(NC(CSCc2cccc(F)c2)C(=O)O)c([N+](=O)[O-])c1 (centres undefined)	-4
CCOC(=O)CS(=O)(=O)c1ccccc1	0
SMILES	Insulin prom act
CCOC(=O)C(C)Sc1nc2ccccc2c(=O)n1CC (centres undefined)	426*
CCc1cccc(CC)c1NC(=S)NCC(c1cccnc1)N1CCOCC1 (centres undefined)	6
Nc1c(C(=O)Nc2ccc(S(=O)(=O)N3CCCC3)cc2)sc2nc3cc4c(cc3cc12)CCC4	182
CCOC(=O)c1[nH]c2ccccc2c1NC(=O)c1ccc(S(=O)(=O)N2CCCC2)cc1	2
O=C(Nc1nnc(-c2ccccc2Cl)o1)c1ccc(S(=O)(=O)N2CCCCCC2)cc1	400*
CNC(=O)CSCc1c(F)cccc1Cl	-81
